Consider six molecules from paper PMC4819167 (Biochemistry, 2016).

For assay [1], the target named is T1, pUL15C (Human herpesvirus 1, UniProt P04295). Kind of assay: Michaelis-Menten kinetic analysis with the dual-probe fluorescence assay. Type of assay: biochemical, herpes simplex virus.
The target of assay [2] is T1, pUL15C. Kind of assay: Yonetani-Theorell analysis of pUL15C nuclease inhibition. Type of assay: biochemical. The settings on record: compound 21 0-0.4 μM, raltegravir 0-2.0 μM, substrate 250 nM.
For assay [3], the target named is T1, pUL15C. Kind of assay: Dual-probe fluorescence assay of pUL15C nuclease activity. The class given is biochemical.
Assay [4] addresses T1, pUL15C. Kind of assay: Differential scanning fluorimetry. The note with it: wild-type pUL15C, DSF. The class given is binding. In short, it runs like this: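 Binding read by thermal shift: test compound added from a 1 mM DMSO stock to 1.6 µM pUL15C in 20 mM HEPES (pH 7.5), 10 mM MgCl₂, 100 mM NaCl and SYPRO Orange (1:2000). Heated 30 to 80 °C in 0.2 °C steps. Fluorescence was read at ex 483 / em 568 nm, ΔTm was derived from melt curves, and runs were in duplicate.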

The subject of assay [5] is HSV-2. The note with it: at noncytotoxic concentrations; cited from earlier work.
For assay [6], the system named is HSV-1. The settings on record: at noncytotoxic concentrations; cited from earlier work.
The target of assay [7] is Lys700Ala pUL15C (Human herpesvirus 1, UniProt P04295, K700A). Kind of assay: Differential scanning fluorimetry. The class given is binding, herpes simplex virus. The settings on record: DSF, 20 μM β-thujaplicinol.
Assay [8] deals with DNase I (Bos taurus, UniProt P00639). Kind of assay: DNase I cleavage of substrate 21D/33D. Type of assay: biochemical. The settings on record: 1 mM Mn2+, 20 μM compound.
Sequence of DNase I (P00639 23-282): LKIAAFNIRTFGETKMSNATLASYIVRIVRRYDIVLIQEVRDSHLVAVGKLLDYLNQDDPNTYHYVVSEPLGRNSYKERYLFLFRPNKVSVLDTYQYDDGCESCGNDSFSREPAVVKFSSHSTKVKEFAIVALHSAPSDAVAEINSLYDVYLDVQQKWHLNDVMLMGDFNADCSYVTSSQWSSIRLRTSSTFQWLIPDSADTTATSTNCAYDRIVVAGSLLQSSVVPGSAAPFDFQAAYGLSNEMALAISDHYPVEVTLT
Assay [9] concerns the target T1, pUL15C. Kind of assay: pUL15C nuclease activity on supercoiled plasmid, agarose gel electrophoresis. The class given is biochemical, herpes simplex virus.

A value given as a limit tells only on which side of the number the result lay.

For `Cc1nnc(C(=O)NC(C)(C)c2nc(C(=O)NCc3ccc(F)cc3)c(O)c(=O)n2C)o1` [raltegravir], in assay [1], the Ki (as a rule, the equilibrium dissociation constant of an inhibitor or competing ligand from its target) was found to be 1000 ± 100 nM. The “mode of pUL15C inhibition” value in assay [1] (Lineweaver-Burke plot) is reported as “noncompetitively inhibits”. For the same molecule, the “binding-site overlap of compound 21 and raltegravir (Yonetani-Theorell plot)” value in assay [2] is on record as “mutually exclusive”. Also, half-maximal inhibition in assay [3] (IC50) was put at 390 ± 50 nM.
With `CCN1C[C@H](C)n2c(c(O)c3c(=O)n(Cc4ccc(F)c(Cl)c4)nc(C(=O)NC)c32)C1=O` [MK2048], the half-maximal inhibitory concentration (IC50) (in general, the midpoint of a concentration-inhibition curve) in assay [3] (read-out: IC50, pUL15C nuclease activity, dual-probe fluorescence assay, 0.3 μM pUL15C, 250 nM DNA duplex, 1 mM MnCl2, 37 °C, triplicate) was above 10000 nM. The “decrease of the Tm of pUL15C (destabilizing effect)” value in assay [4] is around 0.5 °C.
In the case of manicol, the “replication of wild-type and ACV-resistant HSV-2” value in assay [5] was “suppress replication”. Also, the “replication of wild-type and ACV-resistant HSV-1” value in assay [6] is “suppress replication”.
Turning to `COc1cc2c(cc1Cc1cccc(Cl)c1F)c(=O)c(C(=O)O)cn2[C@H](CO)C(C)C` [elvitegravir], in assay [3], the IC50 is above 10000 nM. In addition, in [4], the “decrease of the Tm of pUL15C (destabilizing effect)” value is around 0.5 °C.
In assay [3], `C[C@@H]1CCO[C@H]2Cn3cc(C(=O)NCc4ccc(F)cc4F)c(=O)c(O)c3C(=O)N12` [dolutegravir] gave an IC50 of 1100 ± 90 nM.
`CC(C)c1ccc(O)c(=O)c(O)c1` [β-thujaplicinol]: in assay [7], the “increase of Tm of the Lys700Ala mutant” value came out at 4.30 °C. In addition, in [8], the “inhibition of DNase I cleavage of substrate 21D/33D” value is listed as “insensitive to inhibition”. In addition, the “replication of wild-type and ACV-resistant HSV-2” value in [5] is recorded as “suppress replication”. In addition, the “replication of wild-type and ACV-resistant HSV-1” value in assay [6] is given as “suppress replication”. Further, half-maximal inhibition in assay [9] (IC50) was put at 2000 nM.
